Experimental data: ChEMBL document CHEMBL5257020, “Discovery of a 9-mer Cationic Peptide (LTX-315) as a Potential First in Class Oncolytic Peptide” (J Med Chem, 2016)
Where a SMILES comes first, the peptide text is derived from it. [ ]: non-standard residue; d: D form. ξ: configuration not given here. ξDip = NC(C(=O)O)C(c1ccccc1)c1ccccc1

How the values were obtained:
[1] = system: Ramos; experiment: Cytotoxicity against human Ramos cells assessed as inhibition of cell proliferation incubated for 4 hrs by MTS assay; type: functional, cell-based
How it was run: (§1)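 Cells grown in RPMI-1640 with 2 mM L-glutamine and 10% FBS, plated, then held 24 h at 37 °C. Adherent lines washed once in FBS-free medium. Cells exposed 4 h at 37 °C, 5% CO2 in FBS-free medium to 10 concentrations (1/4 steps, 400 μM top). 1% Triton X-100 served as positive control. MTS/PMS added for 2 h, then OD 490 nm read. IC50 from semilog curves; three independent experiments, quadruplicate wells.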

[2] = Cytotoxicity against human MINO cells assessed as inhibition of cell proliferation incubated for 4 hrs by MTS assay; type: functional, cell-based; how it was run: as §1
[3] = system: KARPAS-299; experiment: Cytotoxicity against human KARPAS-299 cells assessed as inhibition of cell proliferation incubated for 4 hrs by MTS assay; type: functional, cell-based; conditions: KARPAS-299, 4 h; how it was run: as §1
[4] = system: CCRF-CEM; experiment: Cytotoxicity against human CCRF-CEM cells assessed as inhibition of cell proliferation incubated for 4 hrs by MTS assay; type: functional, cell-based; how it was run: as §1
[5] = system: A20; experiment: Cytotoxicity against mouse A20 lymphoma cells assessed as inhibition of cell proliferation incubated for 4 hrs by MTT assay; type: functional, cell-based; conditions: A20, 4 h
How it was run: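 Murine A20 cells cultured in RPMI-1640 with 2 mM L-glutamine, 1.5 g/L sodium bicarbonate, 4.5 g/L glucose, 10 mM HEPES, 1.0 mM sodium pyruvate, 0.05 mM 2-mercaptoethanol and 10% FBS, without antibiotics, at 37 °C, 5% CO2. IC50 from three or more independent measurements, given as mean ± SD.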

[6] = system: HL60/ADR; experiment: Cytotoxicity against human HL60/ADR cells assessed as inhibition of cell proliferation incubated for 4 hrs by MTS assay; type: functional, cell-based; how it was run: as §1
[7] = system: MCF7; experiment: Cytotoxicity against human MCF7 cells assessed as inhibition of cell proliferation incubated for 4 hrs by MTS assay; type: functional, cell-based; conditions: MCF7, 4 h; how it was run: as §1
[8] = system: IGROV-1; experiment: Cytotoxicity against human IGROV-1 cells assessed as inhibition of cell proliferation incubated for 4 hrs by MTS assay; type: functional, cell-based; conditions: IGROV-1, 4 h; how it was run: as §1
[9] = Cytotoxicity against human IGROV(CDDP) cells assessed as inhibition of cell proliferation incubated for 4 hrs by MTS assay; type: functional, cell-based; how it was run: as §1
[10] = system: K562; experiment: Cytotoxicity against human K562 cells assessed as inhibition of cell proliferation incubated for 4 hrs by MTS assay; type: functional, cell-based; conditions: K562, 4 h; how it was run: as §1
[11] = system: K562; experiment: Cytotoxicity in imatinib resistant human K562 cells assessed as inhibition of cell proliferation incubated for 4 hrs by MTS assay; type: functional, cell-based; conditions: K562, 4 h
How it was run: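 Oncodesign panel MTS/PMS assay. Cells in RPMI-1640 + 10% FBS. After 24 h pre-plating, adherent lines washed in FBS-free medium. Cells exposed 4 h at 37 °C in FBS-free medium to 10 concentrations, 1/4 dilutions from 400 μM top. Triton X-100 (1% final) positive control. MTS/PMS added, 2 h, OD 490 nm. IC50 from semilog curves. Three independent experiments, quadruplicate wells.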

[12] = system: Daudi; experiment: Cytotoxicity against human Daudi cells assessed as inhibition of cell proliferation incubated for 4 hrs by MTS assay; type: functional, cell-based; how it was run: as §1
[13] = system: Toledo; experiment: Cytotoxicity against human Toledo cells assessed as inhibition of cell proliferation incubated for 4 hrs by MTS assay; type: functional, cell-based; how it was run: as §1
[14] = system: U-937; experiment: Cytotoxicity against human U-937 cells assessed as inhibition of cell proliferation incubated for 4 hrs by MTS assay; type: functional, cell-based; conditions: U-937, 4 h; how it was run: as §1
[15] = system: CEM-VLB; experiment: Cytotoxicity against human CCRF-CEM/VLB cells assessed as inhibition of cell proliferation incubated for 4 hrs by MTS assay; type: functional, cell-based; how it was run: as §1
[16] = system: RPMI-8226; experiment: Cytotoxicity against human RPMI-8226 cells assessed as inhibition of cell proliferation incubated for 4 hrs by MTS assay; type: functional, cell-based; conditions: RPMI-8226, 4 h; how it was run: as §1
[17] = system: SH-SY5Y; experiment: Cytotoxicity against human SH-SY5Y cells assessed as inhibition of cell proliferation incubated for 4 hrs by MTS assay; type: functional, cell-based; how it was run: as §1
[18] = system: SK-N-AS; experiment: Cytotoxicity against human SK-N-AS cells assessed as inhibition of cell proliferation incubated for 4 hrs by MTS assay; type: functional, cell-based; how it was run: as §1
[19] = system: MDA-MB-231; experiment: Cytotoxicity against human MDA-MB-231 cells assessed as inhibition of cell proliferation incubated for 4 hrs by MTS assay; type: functional, cell-based; conditions: MDA-MB-231, 4 h; how it was run: as §1
[20] = system: MDA-MB-435S; experiment: Cytotoxicity against human MDA-MB-435S cells assessed as inhibition of cell proliferation incubated for 4 hrs by MTS assay; type: functional, cell-based; how it was run: as §1
[21] = system: HCT-15; experiment: Cytotoxicity against human HCT-15 cells assessed as inhibition of cell proliferation incubated for 4 hrs by MTS assay; type: functional, cell-based; conditions: HCT-15, 4 h; how it was run: as §1
[22] = Cytotoxicity against human HUVEC-C cells assessed as inhibition of cell proliferation incubated for 4 hrs by MTS assay; type: toxicity, cell-based; how it was run: as §1
[23] = system: 786-0; experiment: Cytotoxicity against human 786-0 cells assessed as inhibition of cell proliferation incubated for 4 hrs by MTS assay; type: functional, cell-based; conditions: 786-0, 4 h; how it was run: as §1
[24] = system: HepG2; experiment: Cytotoxicity against human HepG2 cells assessed as inhibition of cell proliferation incubated for 4 hrs by MTS assay; type: functional, cell-based; conditions: HepG2, 4 h; how it was run: as §1
[25] = system: SK-HEP1; experiment: Cytotoxicity against human SK-HEP1 cells assessed as inhibition of cell proliferation incubated for 4 hrs by MTS assay; type: functional, cell-based; conditions: SK-HEP1, 4 h; how it was run: as §1
[26] = system: A549; experiment: Cytotoxicity against human A549 cells assessed as inhibition of cell proliferation incubated for 4 hrs by MTS assay; type: functional, cell-based; conditions: A549, 4 h; how it was run: as §1
[27] = system: Calu-6; experiment: Cytotoxicity against human Calu-6 cells assessed as inhibition of cell proliferation incubated for 4 hrs by MTS assay; type: functional, cell-based; conditions: Calu-6, 4 h; how it was run: as §1
[28] = Cytotoxicity against human MRC5 cells assessed as inhibition of cell proliferation incubated for 4 hrs by MTS assay; type: toxicity, cell-based; how it was run: as §1
[29] = system: NCI-H460; experiment: Cytotoxicity against human NCI-H460 cells assessed as inhibition of cell proliferation incubated for 4 hrs by MTS assay; type: functional, cell-based; conditions: NCI-H460, 4 h; how it was run: as §1
[30] = system: BXPC-3; experiment: Cytotoxicity against human BXPC-3 cells assessed as inhibition of cell proliferation incubated for 4 hrs by MTS assay; type: functional, cell-based; conditions: BXPC-3, 4 h; how it was run: as §1
[31] = system: PANC-1; experiment: Cytotoxicity against human PANC-1 cells assessed as inhibition of cell proliferation incubated for 4 hrs by MTS assay; type: functional, cell-based; conditions: PANC-1, 4 h; how it was run: as §1
[32] = system: DU-145; experiment: Cytotoxicity against human DU-145 cells assessed as inhibition of cell proliferation incubated for 4 hrs by MTS assay; type: functional, cell-based; conditions: DU-145, 4 h; how it was run: as §1
[33] = system: A-431; experiment: Cytotoxicity against human A-431 cells assessed as inhibition of cell proliferation incubated for 4 hrs by MTS assay; type: functional, cell-based; conditions: A-431, 4 h; how it was run: as §1
[34] = system: Malme-3M; experiment: Cytotoxicity against human Malme-3M cells assessed as inhibition of cell proliferation incubated for 4 hrs by MTS assay; type: functional, cell-based; how it was run: as §1
[35] = system: SK-MEL-2; experiment: Cytotoxicity against human SK-MEL-2 cells assessed as inhibition of cell proliferation incubated for 4 hrs by MTS assay; type: functional, cell-based; conditions: SK-MEL-2, 4 h; how it was run: as §1
[36] = Cytotoxicity against human Hs 445 cells assessed as inhibition of cell proliferation incubated for 4 hrs by MTS assay; type: functional, cell-based; conditions: Hs 445, 4 h; how it was run: as §1
[37] = Cytotoxicity against human U-87 MG cells assessed as inhibition of cell proliferation incubated for 4 hrs by MTS assay; type: functional, cell-based, U-87MG ATCC; how it was run: as §1

NCCCC[C@H](NC(=O)[C@H](Cc1c[nH]c2ccccc12)NC(=O)[C@H](CCCCN)NC(=O)[C@H](CCCCN)NC(=O)C(NC(=O)[C@H](Cc1c[nH]c2ccccc12)NC(=O)[C@H](CCCCN)NC(=O)[C@H](CCCCN)NC(=O)[C@@H](N)Cc1c[nH]c2ccccc12)C(c1ccccc1)c1ccccc1)C(N)=O (some centres not stated) (H-WKKW[ξDip]KKWK-NH2)
IC50 [1]: 5.4 µM
IC50 [2]: 9.5 µM
IC50 [3]: 11.6 µM
IC50 [4]: 7.8 µM
IC50 [5]: 16 µM
IC50 [6]: 10.5 µM
IC50 [7]: 8.9 µM
IC50 [8]: 19.6 µM
IC50 [9]: 6.4 µM
IC50 [10]: 8.2 µM
IC50 [11]: 9 µM
IC50 [12]: 8.1 µM
IC50 [13]: 7.7 µM
IC50 [14]: 5.3 µM
IC50 [15]: 5.3 µM
IC50 [16]: 6 µM
IC50 [17]: 12.7 µM
IC50 [18]: 10.4 µM
IC50 [19]: 13 µM
IC50 [20]: 14.1 µM
IC50 [21]: 12 µM
IC50 at 4 h [22]: 55.5 µM
IC50 [23]: 19.2 µM
IC50 [24]: 20.1 µM
IC50 [25]: 15.6 µM
IC50 [26]: 10.4 µM
IC50 [27]: 6.9 µM
IC50 at 4 h [28]: 28 µM
IC50 [29]: 9 µM
IC50 [30]: 17.9 µM
IC50 [31]: 17.1 µM
IC50 [32]: 12.4 µM
IC50 [33]: 11.7 µM
IC50 [34]: 12.4 µM
IC50 [35]: 18.4 µM
IC50 [36]: 6.5 µM
IC50 [37]: 17.3 µM
